# Reference: ChEMBL document CHEMBL1156768, “The structure-activity relationship of the antimalarial ozonide arterolane (OZ277)” (J Med Chem, 2010)
# What was measured:
# Plasmodium berghei [1] = experiment: Antiplasmodial activity against Plasmodium berghei infected in NMRI mice (Mus musculus) assessed as reduction of parasitaemia level at 10 mg/kg, perorally administered 1 day after post-infection measured after 3 days post-infection; assay type: functional; design: scale not given: the % may be the effect or the level left; conditions: route oral
# Summary of the method: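 Groups of five NMRI mice infected with P. berghei received a single oral dose on day 1 postinfection. Read-out was percent reduction in parasitemia on day 3 postinfection. Individual measurements differed by less than 10%.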
# Plasmodium berghei [2] = experiment: Antiplasmodial activity against Plasmodium berghei infected in NMRI mice (Mus musculus) assessed as curing of parasitaemia at 3 mg/kg, perorally daily once for 3 consecutive days measured after 30 days post-infection; assay type: functional; conditions: route oral
# Summary of the method: (§1)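 P. berghei-infected NMRI mice, in groups of five, were dosed orally at 3 mg/kg on days +1, +2 and +3 postinfection. Parasitemia reduction, survival time and cure were scored.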
# Plasmodium berghei [3] = experiment: Antiplasmodial activity against Plasmodium berghei infected in NMRI mice (Mus musculus) assessed as reduction of parasitaemia level at 3 mg/kg, perorally daily once for 3 consecutive days measured after 4 days post-infection; assay type: functional; design: scale not given: the % may be the effect or the level left; conditions: route oral; summary of the method: as §1
# Plasmodium berghei [4] = experiment: Antiplasmodial activity against Plasmodium berghei infected in NMRI mice (Mus musculus) assessed as mice (Mus musculus) survival days at 3 mg/kg, perorally daily once for 3 consecutive days measured after 4 days post-infection; assay type: functional; conditions: route oral; summary of the method: as §1
# Plasmodium falciparum [5] = experiment: Antimalarial activity against chloroquine-resistant Plasmodium falciparum K1 infected in human A+ erythrocytes assessed as [3H]hypoxanthine incorporation by semiautomated micro dilution assay; assay type: functional, organism-based
# Plasmodium falciparum [6] = experiment: Antimalarial activity against chloroquine-sensitive Plasmodium falciparum NF54 infected in human A+ erythrocytes assessed as [3H]hypoxanthine incorporation by semi-automated micro dilution assay; assay type: functional, organism-based
# Cytochrome P450 3A4 = Cytochrome P450 3A4 (Homo sapiens, UniProt P08684); experiment: Inhibition of human CYP3A4 up to 50 uM; assay type: ADME
# [7] = Oral bioavailability in Sprague-Dawley rat; assay type: ADME, organism-based; conditions: in vivo
# Summary of the method: (§2)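 Rats received an IV infusion over 5-10 min through a jugular cannula at 2.5-3.5 mg/kg, in DMSO/aqueous buffer or propylene glycol/ethanol/water. Oral gavage used aqueous suspensions in HPMC or CMC with 0.4% Tween 80 and 0.5% benzyl alcohol. Carotid blood was sampled, and plasma was acetonitrile-precipitated and measured by LC/MS against plasma calibration standards. Values are averages of 2-3 determinations.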
# [8] = Volume of distribution in Sprague-Dawley rat at 2.5 to 3.5 mg/kg, iv; assay type: ADME, organism-based; design: dose 2.5-3.5 mg/kg, route intravenous; conditions: in vivo; summary of the method: as §2
# Rattus norvegicus [9] = experiment: Lymphatic organ toxicity in Sprague-Dawley rat at 300 mg/kg, po daily once for 5 days; assay type: organism-based; design: dose 300 mg/kg, route oral; conditions: in vivo, 120 h
# Summary of the method: (§3)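 Preliminary toxicology was run in male rats given daily oral doses for five days.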
# Cytochrome P450 2D6 = Cytochrome P450 2D6 (Homo sapiens, UniProt P10635); experiment: Inhibition of human CYP2D6 up to 50 uM; assay type: ADME
# Rattus norvegicus [10] = experiment: Renal toxicity in Sprague-Dawley rat at 300 mg/kg, po daily once for 5 days; assay type: organism-based; design: dose 300 mg/kg, route oral; conditions: in vivo, 120 h; summary of the method: as §3
# Rattus norvegicus [11] = experiment: Liver toxicity in Sprague-Dawley rat at 300 mg/kg, po daily once for 5 days; assay type: organism-based; design: dose 300 mg/kg, route oral; conditions: in vivo, 120 h; summary of the method: as §3
# Cytochrome P450 2C9 = Cytochrome P450 2C9 (Homo sapiens, UniProt P11712); experiment: Inhibition of human CYP2C9 up to 50 uM; assay type: ADME
# [12] = Plasma clearance in Sprague-Dawley rat at 2.5 to 3.5 mg/kg, iv; assay type: ADME, organism-based; design: dose 2.5-3.5 mg/kg, route intravenous; summary of the method: as §2
# [13] = Half life in Sprague-Dawley rat at 2.5 to 3.5 mg/kg, iv; assay type: ADME, organism-based; design: dose 2.5-3.5 mg/kg, route intravenous; conditions: in vivo; summary of the method: as §2
# [14] = Blood clearance in Sprague-Dawley rat at 2.5 to 3.5 mg/kg, iv; assay type: ADME, organism-based; design: dose 2.5-3.5 mg/kg, route intravenous; conditions: whole blood; summary of the method: as §2
# Rattus norvegicus [15] = experiment: Neurotoxicity in Sprague-Dawley rat at 300 mg/kg, po daily once for 5 days; assay type: toxicity, organism-based; design: dose 300 mg/kg, route oral; conditions: in vivo, 120 h; summary of the method: as §3
# [16] = Partition coefficient, log D in octanol/buffer at pH 7.4 by chromatographic method; assay type: physicochemical
# Sequence of Cytochrome P450 2D6 (P10635 whole entry): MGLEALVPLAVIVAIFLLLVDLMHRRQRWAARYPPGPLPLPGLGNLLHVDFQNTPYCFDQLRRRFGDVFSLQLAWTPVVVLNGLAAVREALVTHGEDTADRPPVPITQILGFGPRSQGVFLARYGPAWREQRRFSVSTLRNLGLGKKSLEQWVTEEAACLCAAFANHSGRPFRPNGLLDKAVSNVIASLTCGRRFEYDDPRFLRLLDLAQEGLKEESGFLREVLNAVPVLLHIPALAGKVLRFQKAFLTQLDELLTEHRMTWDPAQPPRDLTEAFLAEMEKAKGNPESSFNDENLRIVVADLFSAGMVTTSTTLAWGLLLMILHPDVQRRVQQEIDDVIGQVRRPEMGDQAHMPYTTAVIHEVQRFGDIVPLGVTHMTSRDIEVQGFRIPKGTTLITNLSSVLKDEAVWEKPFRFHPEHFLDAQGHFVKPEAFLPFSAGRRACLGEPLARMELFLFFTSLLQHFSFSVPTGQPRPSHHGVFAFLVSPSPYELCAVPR
# Sequence of Cytochrome P450 3A4 (P08684 whole entry): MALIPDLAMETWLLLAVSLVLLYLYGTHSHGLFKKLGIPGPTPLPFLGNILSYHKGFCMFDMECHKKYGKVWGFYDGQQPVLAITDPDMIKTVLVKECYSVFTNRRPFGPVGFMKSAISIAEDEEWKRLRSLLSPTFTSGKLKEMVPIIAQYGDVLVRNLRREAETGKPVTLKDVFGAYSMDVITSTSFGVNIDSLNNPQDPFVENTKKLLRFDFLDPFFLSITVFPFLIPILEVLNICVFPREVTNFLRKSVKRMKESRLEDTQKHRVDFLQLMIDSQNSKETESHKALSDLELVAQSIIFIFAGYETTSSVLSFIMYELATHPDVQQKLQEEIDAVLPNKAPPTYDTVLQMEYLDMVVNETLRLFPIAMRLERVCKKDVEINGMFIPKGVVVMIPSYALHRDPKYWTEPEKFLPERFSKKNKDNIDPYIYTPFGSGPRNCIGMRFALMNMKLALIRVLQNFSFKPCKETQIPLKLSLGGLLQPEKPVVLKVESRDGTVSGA
# Sequence of Cytochrome P450 2C9 (P11712 whole entry): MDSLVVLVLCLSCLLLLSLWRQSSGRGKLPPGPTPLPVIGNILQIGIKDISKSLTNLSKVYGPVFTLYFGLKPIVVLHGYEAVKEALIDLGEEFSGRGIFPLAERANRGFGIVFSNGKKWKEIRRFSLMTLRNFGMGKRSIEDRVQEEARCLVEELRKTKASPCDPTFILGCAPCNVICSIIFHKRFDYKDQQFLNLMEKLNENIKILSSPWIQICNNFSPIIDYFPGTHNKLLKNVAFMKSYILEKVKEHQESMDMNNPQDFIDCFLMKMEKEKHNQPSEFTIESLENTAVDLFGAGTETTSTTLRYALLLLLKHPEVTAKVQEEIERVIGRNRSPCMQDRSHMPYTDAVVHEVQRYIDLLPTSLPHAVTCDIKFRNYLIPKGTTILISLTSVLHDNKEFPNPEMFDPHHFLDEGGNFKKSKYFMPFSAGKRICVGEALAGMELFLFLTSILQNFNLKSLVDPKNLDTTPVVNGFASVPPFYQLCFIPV
structure (smiles),measurement,setting,value
Cc1ccc(S(=O)(=O)O)cc1.N[C@H]1CC[C@H](NC(=O)C[C@H]2CC[C@]3(CC2)OO[C@]2(O3)C3CC4CC(C3)CC2C4)CC1,Activity,Plasmodium berghei [1],>99.9%
same,Activity,Plasmodium berghei [2],0%
same,Activity,Plasmodium berghei [3],>99.9%
same,Survival,Plasmodium berghei [4],22 days
O=C(O)C1CCN(C(=O)C[C@H]2CC[C@]3(CC2)OO[C@]2(O3)C3CC4CC(C3)CC2C4)CC1,IC50,Plasmodium falciparum [5],19 ng/mL
same,IC50,Plasmodium falciparum [6],27 ng/mL
O=C(C[C@H]1CC[C@]2(CC1)OO[C@]1(O2)C2CC3CC(C2)CC1C3)NO,Activity,Plasmodium berghei [1],97%
same,IC50,Plasmodium falciparum [5],1.4 ng/mL
same,IC50,Plasmodium falciparum [6],2 ng/mL
O=C1CN(C(=O)C[C@H]2CC[C@]3(CC2)OO[C@]2(O3)C3CC4CC(C3)CC2C4)CCN1,Activity,Plasmodium berghei [1],99.2%
same,IC50,Plasmodium falciparum [5],0.6 ng/mL
same,IC50,Plasmodium falciparum [6],0.89 ng/mL
O=C(C[C@H]1CC[C@]2(CC1)OO[C@]1(O2)C2CC3CC(C2)CC1C3)N1CCS(=O)(=O)CC1,Activity,Plasmodium berghei [1],<40%
Cc1ccc(S(=O)(=O)O)cc1.NC1CCN(C(=O)C[C@H]2CC[C@]3(CC2)OO[C@]2(O3)C3CC4CC(C3)CC2C4)CC1,Activity,Cytochrome P450 3A4,Not Active
same,Activity,Plasmodium berghei [1],>99.9%
same,bioavailability,[7],78%
same,Vd,[8],19 L/kg
same,Activity,Rattus norvegicus [9],Non-toxic
same,Activity,Cytochrome P450 2D6,Not Active
same,IC50,Plasmodium falciparum [6],0.39 ng/mL
same,Activity,Plasmodium berghei [2],60%
same,Activity,Rattus norvegicus [10],Non-toxic
same,Activity,Plasmodium berghei [3],>99.9%
same,Activity,Rattus norvegicus [11],Non-toxic
same,Activity,Cytochrome P450 2C9,Not Active
same,clearance,[12],157 mL/min/kg
same,half-life,[13],1.38 h
same,Survival,Plasmodium berghei [4],27 days
same,clearance,[14],39.1 mL/min/kg
same,Activity,Rattus norvegicus [15],Non-toxic
CC(C)(N)CNC(=O)[C@H]1CC[C@]2(CC1)OO[C@]1(O2)C2CC3CC(C2)CC1C3.Cc1ccc(S(=O)(=O)O)cc1,Activity,Plasmodium berghei [1],96%
same,IC50,Plasmodium falciparum [5],0.66 ng/mL
same,IC50,Plasmodium falciparum [6],0.25 ng/mL
O=C(C[C@H]1CC[C@]2(CC1)OO[C@]1(O2)C2CC3CC(C2)CC1C3)N1CCCCC1,IC50,Plasmodium falciparum [5],1.6 ng/mL
same,IC50,Plasmodium falciparum [6],1.6 ng/mL
O=C(C[C@H]1CC[C@]2(CC1)OO[C@]1(O2)C2CC3CC(C2)CC1C3)N1CCC(O)CC1,Activity,Plasmodium berghei [1],99.7%
same,bioavailability,[7],5%
same,IC50,Plasmodium falciparum [5],0.49 ng/mL
same,Vd,[8],36 L/kg
same,IC50,Plasmodium falciparum [6],0.76 ng/mL
same,clearance,[12],37 mL/min/kg
same,half-life,[13],11 h
O=C(C[C@H]1CC[C@]2(CC1)OO[C@]1(O2)C2CC3CC(C2)CC1C3)N1CCOCC1,Activity,Plasmodium berghei [1],99.8%
same,IC50,Plasmodium falciparum [5],1.7 ng/mL
same,IC50,Plasmodium falciparum [6],3 ng/mL
NC(=O)C[C@H]1CC[C@]2(CC1)OO[C@]1(O2)C2CC3CC(C2)CC1C3,Activity,Plasmodium berghei [1],97%
same,IC50,Plasmodium falciparum [5],0.91 ng/mL
same,IC50,Plasmodium falciparum [6],1.1 ng/mL
Cc1ccc(S(=O)(=O)O)cc1.NCCCNC(=O)C[C@H]1CC[C@]2(CC1)OO[C@]1(O2)C2CC3CC(C2)CC1C3,Activity,Plasmodium berghei [1],99.9%
same,IC50,Plasmodium falciparum [5],3.5 ng/mL
same,IC50,Plasmodium falciparum [6],2.3 ng/mL
C[C@H]1[C@@H](O)O[C@@H]2O[C@@]3(C)CC[C@H]4[C@H](C)CC[C@@H]1[C@@]24OO3 [ARTENIMOL],Vd,[8],3 L/kg
same,clearance,[12],72 mL/min/kg
CC(C)(N)CNC(=O)C[C@H]1CC[C@]2(CC1)OO[C@]1(O2)C2CC3CC(C2)CC1C3.Cc1ccc(S(=O)(=O)O)cc1 [ARTEROLANE],Activity,Cytochrome P450 3A4,Not Active
same,Activity,Plasmodium berghei [1],99.9%
same,bioavailability,[7],26%
same,IC50,Plasmodium falciparum [5],1 ng/mL
same,Vd,[8],16 L/kg
same,chromatographic logD,[16],2.9
same,Activity,Rattus norvegicus [9],Non-toxic
same,Activity,Cytochrome P450 2D6,Not Active
same,IC50,Plasmodium falciparum [6],0.91 ng/mL
same,Activity,Plasmodium berghei [2],0%
same,Activity,Rattus norvegicus [10],Non-toxic
same,Activity,Plasmodium berghei [3],>99.9%
same,Activity,Rattus norvegicus [11],Non-toxic
same,Activity,Cytochrome P450 2C9,Not Active
same,clearance,[12],141 mL/min/kg
same,half-life,[13],1.27 h
same,Survival,Plasmodium berghei [4],11.4 days
same,clearance,[14],62 mL/min/kg
same,Activity,Rattus norvegicus [15],Non-toxic
C[C@H]1[C@H](OC(=O)CCC(=O)O)O[C@@H]2O[C@@]3(C)CC[C@H]4[C@H](C)CC[C@@H]1[C@@]24OO3 [ARTESUNATE],Activity,Rattus norvegicus [9],Non-toxic
same,Activity,Rattus norvegicus [10],Non-toxic
same,Activity,Plasmodium berghei [3],70%
same,Activity,Rattus norvegicus [11],Non-toxic
same,Survival,Plasmodium berghei [4],9.2 days
same,Activity,Rattus norvegicus [15],Non-toxic
CCN(CC)CCCC(C)Nc1ccnc2cc(Cl)ccc12 (stereo unspecified) [CHLOROQUINE],Survival,Plasmodium berghei [4],9.4 days
OC(c1cc(C(F)(F)F)nc2c(C(F)(F)F)cccc12)C1CCCCN1 (stereo unspecified) [MEFLOQUINE],Activity,Plasmodium berghei [3],99%
same,Survival,Plasmodium berghei [4],15.8 days
